Key:
Assay type in all cases: functional
[1] = test system: NCI-H23; assay: Growth inhibition of human NCI-H23 cells at 10 uM after 48 hrs by sulforhodamine B assay; settings: NCI-H23, 48 h, read-out: GI
Summary of the method: (§1)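 Single-dose screen at 10 µM across the NCI 60 panel. Cells in RPMI 1640 with 5% FBS and 2 mM L-glutamine, plated at 5000–40,000/well and preincubated 24 h at 37 °C, 5% CO2. Drug in DMSO, 48 h exposure. Fixed with TCA, stained with SRB, A515 read. Percent growth is taken relative to untreated control, and inhibition is 100 minus growth.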

[2] = test system: UO-31; assay: Growth inhibition of human UO31 cells at 10 uM after 48 hrs by sulforhodamine B assay; settings: UO-31, 48 h, read-out: GI; summary of the method: as §1
[3] = test system: KM12; assay: Growth inhibition of human KM12 cells at 10 uM after 48 hrs by sulforhodamine B assay; settings: KM12, 48 h, read-out: GI; summary of the method: as §1
[4] = test system: CCRF-CEM; assay: Growth inhibition of human CCRF-CEM cells at 10 uM after 48 hrs by sulforhodamine B assay; settings: read-out: GI
Summary of the method: (§2)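 Single-dose NCI-60 prescreen at 10 µM for 48 h at 37 °C and 5% CO2, using cells grown in RPMI 1640 with 5% FBS and 2 mM glutamine. Protein was measured by SRB after TCA fixation: 10% final for adherent lines, 16% for suspension lines. Absorbance was read at 515 nm. Percent growth inhibition was obtained by subtracting percent growth from 100.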

[5] = test system: NCI-H460; assay: Growth inhibition of human NCI-H460 cells at 10 uM after 48 hrs by sulforhodamine B assay; settings: NCI-H460, 48 h, read-out: GI; summary of the method: as §1
[6] = test system: NCI-H322M; assay: Growth inhibition of human NCI-H322M cells at 10 uM after 48 hrs by sulforhodamine B assay; settings: read-out: GI; summary of the method: as §1
[7] = test system: OVCAR-8; assay: Growth inhibition of human OVCAR8 cells at 10 uM after 48 hrs by sulforhodamine B assay; settings: OVCAR-8, 48 h, read-out: GI; summary of the method: as §1
[8] = test system: MOLT-4; assay: Growth inhibition of human MOLT4 cells at 10 uM after 48 hrs by sulforhodamine B assay; settings: MOLT-4, 48 h, read-out: GI; summary of the method: as §1
[9] = test system: K562; assay: Growth inhibition of human K562 cells at 10 uM after 48 hrs by sulforhodamine B assay; settings: K562, 48 h, read-out: GI; summary of the method: as §1
[10] = test system: SF-539; assay: Growth inhibition of human SF539 cells at 10 uM after 48 hrs by sulforhodamine B assay; settings: SF-539, 48 h, read-out: GI; summary of the method: as §1
[11] = Growth inhibition of human HCC2998 cells at 10 uM after 48 hrs by sulforhodamine B assay; settings: HCC 2998, 48 h, read-out: GI
Summary of the method: (§3)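 NCI-60 one-dose primary screen at a single 10 µM concentration. Cells in RPMI 1640 with 5% FBS, preincubated 24 h at 37 °C, 5% CO2. Drug exposure 48 h, then TCA fixation, SRB staining and absorbance at 515 nm. Percent growth calculated against time-zero and untreated control wells, then converted to percent growth inhibition.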

[12] = test system: SN12C; assay: Growth inhibition of human SN12C cells at 10 uM after 48 hrs by sulforhodamine B assay; settings: read-out: GI; summary of the method: as §1
[13] = test system: SK-OV-3; assay: Growth inhibition of human SKOV3 cells at 10 uM after 48 hrs by sulforhodamine B assay; settings: SK-OV-3, 48 h, read-out: GI; summary of the method: as §1
[14] = test system: CAKI-1; assay: Growth inhibition of human CAKI-1 cells at 10 uM after 48 hrs by sulforhodamine B assay; settings: CAKI-1, 48 h, read-out: GI; summary of the method: as §2
[15] = test system: SK-MEL-5; assay: Growth inhibition of human SK-MEL-5 cells at 10 uM after 48 hrs by sulforhodamine B assay; settings: SK-MEL-5, 48 h, read-out: GI; summary of the method: as §1
[16] = test system: SR; assay: Growth inhibition of human SR cells at 10 uM after 48 hrs by sulforhodamine B assay; settings: read-out: GI; summary of the method: as §1
[17] = test system: ACHN; assay: Growth inhibition of human ACHN cells at 10 uM after 48 hrs by sulforhodamine B assay; settings: read-out: GI; summary of the method: as §2
[18] = test system: SF-268; assay: Growth inhibition of human SF268 cells at 10 uM after 48 hrs by sulforhodamine B assay; settings: SF-268, 48 h, read-out: GI; summary of the method: as §1
[19] = test system: SK-MEL-28; assay: Growth inhibition of human SK-MEL-28 cells at 10 uM after 48 hrs by sulforhodamine B assay; settings: SK-MEL-28, 48 h, read-out: GI; summary of the method: as §1
[20] = test system: SK-MEL-2; assay: Growth inhibition of human SK-MEL-2 cells at 10 uM after 48 hrs by sulforhodamine B assay; settings: SK-MEL-2, 48 h, read-out: GI; summary of the method: as §1
[21] = test system: OVCAR-5; assay: Growth inhibition of human OVCAR5 cells at 10 uM after 48 hrs by sulforhodamine B assay; settings: OVCAR-5, 48 h, read-out: GI; summary of the method: as §1
[22] = test system: SW-620; assay: Growth inhibition of human SW620 cells at 10 uM after 48 hrs by sulforhodamine B assay; settings: SW-620, 48 h, read-out: GI; summary of the method: as §1
[23] = test system: COLO 205; assay: Growth inhibition of human COLO205 cells at 10 uM after 48 hrs by sulforhodamine B assay; settings: COLO 205, 48 h, read-out: GI; summary of the method: as §2
[24] = Growth inhibition of human EKVX cells at 10 uM after 48 hrs by sulforhodamine B assay; settings: read-out: GI; summary of the method: as §3
[25] = test system: MDA-MB-468; assay: Growth inhibition of human MDA-MB-468 cells at 10 uM after 48 hrs by sulforhodamine B assay; settings: MDA-MB-468, 48 h, read-out: GI; summary of the method: as §1
[26] = test system: TK-10; assay: Growth inhibition of human TK10 cells at 10 uM after 48 hrs by sulforhodamine B assay; settings: TK-10, 48 h, read-out: GI; summary of the method: as §1
[27] = test system: SNB-75; assay: Growth inhibition of human SNB75 cells at 10 uM after 48 hrs by sulforhodamine B assay; settings: SNB-75, 48 h, read-out: GI; summary of the method: as §1
[28] = test system: SF-295; assay: Growth inhibition of human SF295 cells at 10 uM after 48 hrs by sulforhodamine B assay; settings: SF-295, 48 h, read-out: GI; summary of the method: as §1
[29] = test system: HL-60(TB); assay: Growth inhibition of human HL-60(TB) cells at 10 uM after 48 hrs by sulforhodamine B assay; settings: HL-60, 48 h, read-out: GI
Summary of the method: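 Single-dose NCI-60 primary screen at 10 µM, 48 h exposure, SRB read-out. Growth percentage of treated versus untreated cells was recorded and given as percent inhibition by subtraction.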

[30] = test system: HOP-62; assay: Growth inhibition of human HOP62 cells at 10 uM after 48 hrs by sulforhodamine B assay; settings: HOP-62, 48 h, read-out: GI; summary of the method: as §3
[31] = test system: HCT-116; assay: Growth inhibition of human HCT116 cells at 10 uM after 48 hrs by sulforhodamine B assay; settings: HCT-116, 48 h, read-out: GI; summary of the method: as §3
[32] = test system: MDA-MB-231; assay: Growth inhibition of human MDA-MB-231 cells at 10 uM after 48 hrs by sulforhodamine B assay; settings: MDA-MB-231, 48 h, read-out: GI; summary of the method: as §1
[33] = test system: Malme-3M; assay: Growth inhibition of human MALME-3M cells at 10 uM after 48 hrs by sulforhodamine B assay; settings: read-out: GI; summary of the method: as §1

| SMILES | inhibition of growth at 10 µM [1] | inhibition of growth at 10 µM [2] | inhibition of growth at 10 µM [3] | inhibition of growth at 10 µM [4] | inhibition of growth at 10 µM [5] | inhibition of growth at 10 µM [6] | inhibition of growth at 10 µM [7] | inhibition of growth at 10 µM [8] | inhibition of growth at 10 µM [9] | inhibition of growth at 10 µM [10] | inhibition of growth at 10 µM [11] | inhibition of growth at 10 µM [12] | inhibition of growth at 10 µM [13] | inhibition of growth at 10 µM [14] | inhibition of growth at 10 µM [15] | inhibition of growth at 10 µM [16] | inhibition of growth at 10 µM [17] | inhibition of growth at 10 µM [18] | inhibition of growth at 10 µM [19] | inhibition of growth at 10 µM [20] | also measured |
| --- | --- | --- | --- | --- | --- | --- | --- | --- | --- | --- | --- | --- | --- | --- | --- | --- | --- | --- | --- | --- | --- |
| O=S(=O)(Nc1cccc2ccccc12)c1ccc2nc(-c3ccccc3)c(-c3ccccc3)nc2c1 | 21.3% | 17.9% | 29.9% | 58.3% | 23.6% | 22.2% | 20.6% | 47.8% | 49.6% | 5.57% | 4.56% | 8.87% | 5.86% | 3.34% | 48.6% | 81.1% | 21.9% | 2.78% | 5.98% | 14.9% | inhibition of growth at 10 µM [21]: 2.98%; inhibition of growth at 10 µM [22]: 26.8%; inhibition of growth at 10 µM [23]: 27.9%; inhibition of growth at 10 µM [24]: 71.2%; inhibition of growth at 10 µM [25]: 54.9%; inhibition of growth at 10 µM [26]: 6.34%; inhibition of growth at 10 µM [27]: 39.9%; inhibition of growth at 10 µM [28]: 3.88%; inhibition of growth at 10 µM [29]: 71%; inhibition of growth at 10 µM [30]: 2.24%; inhibition of growth at 10 µM [31]: 49.9%; inhibition of growth at 10 µM [32]: 38.7%; inhibition of growth at 10 µM [33]: 9.98% |
| O=S(=O)(Nc1ccc(Cl)cc1)c1ccc2nc(-c3ccccc3)c(-c3ccccc3)nc2c1 | 26.6% | 29.2% | 38.7% | 61.9% | 47.1% | 32.8% | 34.8% | 60.8% | 55.6% | 25.9% | 37.9% | 26.9% | 18.5% | 33.9% | 74% | 88.1% | 23.9% | 14.1% | 14.6% | 23.9% | inhibition of growth at 10 µM [21]: 18.3%; inhibition of growth at 10 µM [22]: 30.3%; inhibition of growth at 10 µM [23]: 26.6%; inhibition of growth at 10 µM [24]: 57.8%; inhibition of growth at 10 µM [25]: 76.8%; inhibition of growth at 10 µM [26]: 2.84%; inhibition of growth at 10 µM [27]: 45.1%; inhibition of growth at 10 µM [28]: 40.7%; inhibition of growth at 10 µM [29]: 66.7%; inhibition of growth at 10 µM [30]: 12.8%; inhibition of growth at 10 µM [31]: 59.6%; inhibition of growth at 10 µM [32]: 54.3%; inhibition of growth at 10 µM [33]: 6.64% |
| COc1ccccc1NS(=O)(=O)c1ccc2nc(-c3ccccc3)c(-c3ccccc3)nc2c1 | 23% | 22.8% | 8.62% | 49.8% | 45.5% | 23.2% | 24.1% | 56.9% | 45.5% | 24.7% | 19.9% | 32.6% | 18.6% | 23.9% | 61.4% | 81.9% | 13.1% | 23.8% | 12.7% | 25% | inhibition of growth at 10 µM [21]: 12.7%; inhibition of growth at 10 µM [22]: 21.5%; inhibition of growth at 10 µM [23]: 28.9%; inhibition of growth at 10 µM [24]: 48.8%; inhibition of growth at 10 µM [25]: 56.8%; inhibition of growth at 10 µM [26]: 1.26%; inhibition of growth at 10 µM [27]: 31.9%; inhibition of growth at 10 µM [28]: 15.9%; inhibition of growth at 10 µM [29]: 60.7%; inhibition of growth at 10 µM [30]: 2.12%; inhibition of growth at 10 µM [31]: 55.7%; inhibition of growth at 10 µM [32]: 48.3%; inhibition of growth at 10 µM [33]: 1.87% |

— ChEMBL document CHEMBL2407075, “Sulphonamido-quinoxalines: search for anticancer agent” (Eur J Med Chem, 2013)
